Screening data: PubChem BioAssay, several laboratories
TNF death inh: inhibitors of TNF-alpha triggered necroptosis, primary screen, cell-based, Jurkat FADD-/-, single concentration; 220,000 compounds, 0.068% hits; Jurkat FADD-/- TNF necroptosis rescue, ATP luminescence, 24 h; 0 = TNF only, 100 = no-TNF cells; AID 463075, 2010; activation (protection from cell death), % at 10 µM;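 active = activation, meaning protection from cell death, of at least 50% relative to plate controls; inactive = activation below 50%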;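 note: necroptosis triggered by 40 ng/mL TNF-alpha added together with compound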
zVAD death inh: inhibitors of zVAD-triggered necroptosis, primary screen, L929 cells | AID 1377, 2008 | viability rescue, % at 10 µM | L929 zVAD necroptosis rescue, ATP luminescence, 24 h; with zVAD 60 µM | 220,000 compounds, 0.38% hits;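 active = activation, scaled between plate controls, above about 75%, limit read from the data; inactive = activation under that limit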;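 note: 0% = zVAD with DMSO and 100% = DMSO alone without zVAD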
MDM2 E3 inh: MDM2-luciferase reporter signal enhancers, primary screen, MDM2 E3 ligase inhibitor project, cell-based, luminescence, 1536-well | signal enhancement, % at 5 µM | 210,000 compounds, 0.11% hits | AID 1230, 2008 | cell-based MDM2 ubiquitination luciferase reporter, 2 h; 0 = plate control, 100 = twice control, blank-subtracted | E3 ubiquitin-protein ligase Mdm2 (Homo sapiens), Q00987;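 active = signal enhancement of 30% or more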;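 note: luminescence tracks abundance of the self-degrading MDM2-luciferase fusion protein; higher signal means inhibition of MDM2 E3 ligase activity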
Target sequence (Q00987 whole entry, looked up, the tested form may be a part): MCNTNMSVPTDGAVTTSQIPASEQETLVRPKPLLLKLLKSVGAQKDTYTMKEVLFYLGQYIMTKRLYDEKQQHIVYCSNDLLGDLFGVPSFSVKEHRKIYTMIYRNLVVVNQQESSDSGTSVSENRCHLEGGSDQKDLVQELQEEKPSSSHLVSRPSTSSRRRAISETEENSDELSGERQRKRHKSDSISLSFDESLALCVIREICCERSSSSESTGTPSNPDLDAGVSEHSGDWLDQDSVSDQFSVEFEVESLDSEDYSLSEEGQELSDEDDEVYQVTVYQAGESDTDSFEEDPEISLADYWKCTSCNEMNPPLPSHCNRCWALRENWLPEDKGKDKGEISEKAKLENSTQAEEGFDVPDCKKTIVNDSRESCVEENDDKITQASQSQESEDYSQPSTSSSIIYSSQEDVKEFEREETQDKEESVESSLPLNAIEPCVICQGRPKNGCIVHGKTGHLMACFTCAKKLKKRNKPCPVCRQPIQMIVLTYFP
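Buffer or medium: Cells held in DMEM | Assay system: Stable mammalian line carrying autodegrading MDM2–luciferase fusion reporter | Quantity: 2000 cells/well | Times: 4 h settle plus 2 h compound, 37 °C | Doses: One concentration, 5 µM, with 0.2% DMSO | Technique: Luminescence with SteadyLite reagent, 15 min at room temperature | Benchmarks: Plate controls and plate blanks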
Hck Nef HTS: inhibitors of Nef-activated human Hck kinase, primary screen, biochemical, Z-Lyte FRET, 384-well, Hck-YEEI. Recombinant Hck-YEEI plus Nef, Z-Lyte FRET kinase assay. inhibition, % at 20 µM. 220,000 compounds, 0.68% hits;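 active = Hck-Nef kinase inhibition above about 50%, limit read from the data; inactive = inhibition below that limit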;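 note: 0% = DMSO with Hck plus Nef and 100% = Hck alone without Nef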
Dynein cargo inh: inhibitors of GR-EGFP nuclear translocation, primary screen, dynein cargo transport inhibitor project, imaging, high-content, 3617.4 mouse cells; test concentration mostly 20 µM; stimulated with dexamethasone, 1 µM; stronger effect = lower value; z-score, hits read low; 220,000 compounds, 0.47% hits; AID 1381, 2008;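 active = plate z-score of nuclear minus cytoplasmic receptor signal below a set negative limit, without overly bright fluorescence or cell loss, cut at about -3.5 in these data, passing the limit was not always enough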;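 note: z-score of nuclear minus cytoplasmic ring GR-EGFP intensity difference per well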
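Also added: dexamethasone, 1.0 µM final. Medium: tet-free, stripped-serum medium. Detection: fixed, Hoechst-stained cells imaged at 10x for EGFP. Read-out: nuclear-to-cytoplasmic GR-EGFP distribution per well. Times: induction 48 h, compound 1 h, agonist 30 min.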
Autophagy mod: autophagy modulators in MEF cells, primary screen, imaging, high-content, MEF GFP-LC3 | calls only at 10 µM (by protocol) | 190,000 compounds, 0.98% hits | MEF GFP-LC3 puncta imaging; test concentration mostly 10 µM;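 active = percentage of spot-positive cells more than 3 SD above its plate mean, without a fluorescence outlier flag or 80% toxicity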;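 note: spot-positive cell cutoff set from DMSO-treated cells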
An asterisk follows results filed as active; i = inactive; . = no result shown; + = active, no number. Rows were chosen to be rich in hits. Some 2.4% of all compounds tested hit in one or more screens of this group.

SMILES	TNF death inh	zVAD death inh	MDM2 E3 inh	Hck Nef HTS	Dynein cargo inh	Autophagy mod
COc1cccc(/C=C/C(=O)OCC(=O)Nc2ccc(Cl)cn2)c1	2	0	-12	23	0.27	i
CCOC(=O)c1cc(C(=O)OCC)c2ccccn2c1=O	-3	-1	-15	95*	-0.17	i
c1ccc(-c2cn3nc(-c4ccccc4)cnc3n2)cc1	0	1	-31	3	-0.42	+
Cc1cc(C)cc(N=C2SC(CC(=O)Nc3ccccc3)C(=O)N2CCN2CCOCC2)c1 (configuration not stated)	3	3	9	2	1.7	+
COC(CNC(=O)c1ccc2c(c1)ncn2-c1ccc(F)cc1F)OC	2	13	-5	20	0.27	i
O=C(NCc1ccco1)c1nn2c(C(F)(F)F)cc(-c3cccs3)nc2c1Br	1	0	-19	-5	-0.89	i
COCCNC(=O)c1ccc2c(c1)ncn2-c1ccc(F)c(F)c1	-3	75*	-32	5	0.047	i
O=C(NCC1CCCO1)C(c1ccncc1)N(Cc1ccc(F)cc1)C(=O)CN1C(=O)c2ccccc2S1(=O)=O (configuration not stated)	1	1	9	8	-0.85	i
O=C(Nc1nccs1)c1ccc(N2C(=O)C3CCCCC3C2=O)cc1 (configuration not stated)	3	1	-4	25	-0.6	i
CCCN(CCC)c1nc(C)cc(C(C#N)c2nc3ccccc3o2)n1 (configuration not stated)	1	0	-2	24	2.1	+
CCOC(=O)CC(NS(=O)(=O)c1ccc(OC)c(C)c1)c1cccc([N+](=O)[O-])c1 (configuration not stated)	2	1	-4	-28	1	+
COc1ccc(C2C(C#N)=C(C)NC(C)=C2C(=O)OC(C)C)c(OC)c1 (configuration not stated)	-3	1	-7	25	-1.2	i
COc1ccc(-c2nc3ccccc3s2)cc1O	-4	-1	-85	5	-0.14	i
O=C(O)c1cc2c([nH]c1=O)CCCC2	-1	0	-17	2	0.4	i
Cn1ccnc1SCC(=O)Nc1ccc(F)c([N+](=O)[O-])c1	-1	-1	-4	13	-0.78	i
Cc1nc(C(=O)N/N=C/c2[nH]ncc2Br)cs1	4	1	-11	5	0.74	.
CCN(CC)Cc1cc(C(=O)O)c(C)o1	0	4	32*	23	0.54	i
c1cc2c3c(cccc3c1)C(N1CCN(C3=Nc4cccc5cccc3c45)CC1)=N2	-17	0	.	3	-2	i
COC(=O)c1c(C)n(-c2ccccc2)c2ccc(O)cc12	-10	1	-5	9	-0.38	i
CCCCCCc1cc2cc(S(=O)(=O)c3ccc(Cl)cc3)c(=O)oc2cc1O	-1	.	.	110*	3.8	i
C=CCOc1ccc2nc(NC(=O)OC)[nH]c2c1	-9	-1	-14	1	-0.63	+
COc1ccc(Nc2nc3ccccc3n3cnnc23)cc1	0	0	-7	-17	0.72	i
O=S(=O)(Nc1ccc(-c2nc3cccnc3s2)cc1)c1cccs1	0	1	-11	116*	-0.9	i
CC(C)(C)c1cc(NC(=O)c2ccco2)n(-c2ccccc2)n1	1	2	-13	24	-0.34	i
CCN(CC)CCCn1c(=S)[nH]c2ncccc2c1=O	2	-1	0	4	-0.5	i
SMILES	TNF death inh	zVAD death inh	MDM2 E3 inh	Hck Nef HTS	Dynein cargo inh	Autophagy mod
Cc1onc(-c2ccccc2Cl)c1NC(=O)NCc1cccs1	0	0	-9	9	-0.16	.
O=[N+]([O-])c1ccc(/C=N/N=C/c2ccc([N+](=O)[O-])o2)o1	8	-1	77*	-5	-3.6*	i
Cc1c(Nc2cc(Cl)c3nonc3c2[N+](=O)[O-])c(=O)n(-c2ccccc2)n1C	-14	-5	13	9	-6*	+
Cc1ccccc1-n1c(C)cc(/C=C2/C(=N)N3C(c4ccccc4)=CSC3=NC2=O)c1C	0	0	-3	0	-1.7	i
Cc1ccc(C)c(NC(=O)C(Sc2cccc[n+]2[O-])c2ccccc2)c1 (configuration not stated)	0	0	7	15	0.54	i
Cc1cc(C(F)(F)F)c2c(N)c(C(=O)Nc3cc(C)on3)sc2n1	-2	0	-19	0	0.8	i
CC(C)C[C@H](N)c1nnc(S(=O)(=O)Cc2ccc(F)cc2)o1	-11	4	5	-22	-3.7*	i
CCCCOc1ccc2ccccc2c1C=O	-4	1	-9	0	0.6	+
Cc1cccc(C)c1NC(=O)CSc1nc(COc2ccccc2)nc2ccccc12	-2	0	-10	11	0.047	i
CN(C)CCCN=Cc1c(O)n(Cc2ccc3c(c2)OCO3)c(=O)c2ccccc12	0	-1	-9	3	-0.99	+
O=C(Cn1cnc2c(nnn2Cc2ccccc2)c1=O)NCC1CCCO1 (configuration not stated)	1	-2	-10	-7	2.5	i
CCC(Sc1nc2cc3c(cc2c(=O)n1Cc1ccco1)OCO3)C(=O)Nc1cccc(OC)c1 (configuration not stated)	-8	0	-83	2	-0.12	+
c1ccc2c(N3CCCCC3)nnc(N3CCCCC3)c2c1	78*	-1	.	1	1.4	i
CN1CCN(CCCNC(=O)c2cc3c(-c4ccc(Cl)cc4)nn(C)c3s2)CC1	-2	69	-6	3	-0.82	+
O=C1N/C(=N\c2ccccn2)SC1Cc1ccccc1Cl (configuration not stated)	0	0	-12	-24	1	.
CCn1c(=O)c(C(=O)NNS(=O)(=O)c2ccc(Cl)cc2)c(O)c2ccccc21	3	2	-9	-1	-0.055	i
CCOc1ccc(NC(=O)CCC(=O)NNC(=O)COc2ccccc2C)cc1	1	2	-3	17	0.54	+
COc1ccc(-c2nc3ccccc3[nH]2)cc1	-15	-3	-8	-1	-1	i
